Screens deposited in PubChem by several laboratories.
The list is not random: actives were taken first. Their share in the collection is about 2.9%.
UBC13 inh – human UBC13 polyubiquitination inhibition | P61088 | UBC13 polyubiquitin chain formation, TR-FRET | inhibition, % at 20 µM | 0.47% of 330,000 active | AID 485273; in the data active means inhibition above about 45%, passing the limit was not always enough; inconclusive means no clear call, values can overlap the other calls
Target sequence (P61088 whole entry, looked up): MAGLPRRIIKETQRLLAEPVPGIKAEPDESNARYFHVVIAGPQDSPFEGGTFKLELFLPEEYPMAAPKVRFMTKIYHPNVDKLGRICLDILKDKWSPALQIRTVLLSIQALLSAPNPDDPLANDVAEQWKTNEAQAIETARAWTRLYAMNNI
MEKK2wt PB1 HTS – raises or lowers MEK5 binding to wildtype human MEKK2 PB1 domain; bead flow cytometry, Alexa488-MEK5 binding to MEKK2 WT; actives lie on both sides; AID 1531; binding response (% of control), % at 10 µM; 1.1% of 290,000 active; in the data active means binding response below about 67% or above about 130%; inconclusive means no clear call, values can overlap the other calls; inactive means in between
MEKK3 PB1 HTS – modulators (inhibitors or enhancers) of MEK5 binding to human MEKK3 PB1 domain | Q99759 | bead-based flow cytometry, Alexa488-MEK5 binding to MEKK3; actives lie on both sides; 0 = blocked by unlabeled MEK5, 100 = vehicle | binding response (% of control), % at 10 µM | 1.4% of 290,000 active;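 active means binding response more than 3 SD above or below the average of its plate-row segment, actives on both sides; inconclusive means wells at one plate position flagged as instrument error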;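 further: Alexa488 bead fluorescence after subtracting the streptavidin-only scavenger bead signal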
MEKK2 mut-MEK5 – signal of MEK5 binding to mutant human MEKK2 PB1 domain; bead flow cytometry, Alexa488-MEK5 binding to MEKK2 mutant; percent response, % at 10 µM; AID 1530; 0.35% of 290,000 active; in the data active means percent response above about 24%, passing the limit was not always enough
Apaf-1 inh – blocks human Apaf-1 apoptosome activity. 0.71% of 330,000 active. AID 489030. reconstituted apoptosome caspase-3 activity, DEVD-Rh110 fluorescence. inhibition, % at 20 µM. O14727; active means inhibition of at least 40% at 20 µM;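 further: plate controls were DMSO wells for no effect and DEVD-CHO caspase inhibitor wells for full effect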
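Material: cell-free apoptosome with Apaf-1, procaspase-3 and caspase-9; Buffer or medium: Hepes pH 7.5 with detergent and BSA; Reagent: cytochrome c trigger plus (Z-DEVD)2-Rh110 caspase-3 substrate; Times: compound with Apaf-1, dATP, procaspase-3 30 min, then 50 min reaction, room temperature; Technique: Rh110 fluorescence intensity.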
Casp3 counter – caspase-3 inhibition (UBC13 counter-screen); inhibition, % at 20 µM; shares compounds with UBC13 inh; AID 488856; 4% of 1,400 active; Recombinant caspase-3, Caspase-Glo 3/7 luminescence, 60 min;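 active means mean inhibition across replicates above about 26%, limit read from the data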;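 further: plate controls were DMSO with caspase-3 for no effect and DMSO wells lacking enzyme for full effect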
Target sequence (P42574 whole entry, looked up): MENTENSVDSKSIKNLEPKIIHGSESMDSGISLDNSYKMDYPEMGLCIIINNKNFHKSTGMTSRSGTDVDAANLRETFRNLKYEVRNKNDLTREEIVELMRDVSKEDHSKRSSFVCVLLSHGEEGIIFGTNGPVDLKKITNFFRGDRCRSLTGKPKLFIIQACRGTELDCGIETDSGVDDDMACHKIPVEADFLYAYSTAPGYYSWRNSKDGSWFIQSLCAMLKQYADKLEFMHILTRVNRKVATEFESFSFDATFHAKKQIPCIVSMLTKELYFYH
UBC13 conf – human UBC13 polyubiquitin inhibition, confirmed; AID 488859; inhibition, % at 10 µM; shares compounds with UBC13 inh; UBC13 polyubiquitination, TR-FRET, biochemical; 68% of 1,400 active; in the data active means inhibition above about 45%; inconclusive means no clear call, values can overlap the other calls
Numbers without * were called inactive; ? = inconclusive; / = not tested or not shown; [ ] = remark or other dose.

SMILES	UBC13 inh	MEKK2wt PB1 HTS	MEKK3 PB1 HTS	MEKK2 mut-MEK5	Apaf-1 inh	Casp3 counter	UBC13 conf
NC(=O)c1nsc(C(=O)N(c2ccccc2F)C(C(=O)NCc2ccc(F)cc2)c2ccc(O)cc2)c1N (centres undefined)	47*	97	97	3	15	2	49*
O=C(CN1C(=O)NC2(CCCc3ccccc32)C1=O)Nc1cc(F)ccc1F (centres undefined)	1	/	/	/	5	/	/
O=C(Cn1cnc2c(NC(=O)OCc3ccccc3)ncnc21)NCCN1CCOCC1	-8	/	/	/	-8	/	/
COc1ccc(N(C(=O)c2snc(C(N)=O)c2N)C(C(=O)NC2CCCCC2)c2ccc(C)o2)cc1 (centres undefined)	60*	89	100	-2	18	3	55*
CC(C)n1c(NCc2cc(Cl)ccc2O)nc2ccccc21	67*	113	107	8	15	0	54*
COc1ccc(COCC(O)CN2CCC(CN3C(=O)c4cccc5cccc(c45)C3=O)CC2)cc1OC (centres undefined)	73*	111	106	5	2	-4	65*
COc1ccccc1N(CC(=O)NCCSc1ccccc1)S(C)(=O)=O	-8	93	95	-1	-11	/	/
O=C1c2cccc3cccc(c23)C(=O)N1CC1CCN(CC(O)COc2ccc3ccccc3c2)CC1 (centres undefined)	79*	/	/	/	36	-1	85*
COCCCn1c(N)c(-c2nc3ccccc3n2C)c2nc3ccccc3nc21	62*	103	104	5	-2	-1	59*
COc1ccc2sc(N(CCCN(C)C)C(=O)c3ccc(S(=O)(=O)N4CCCC4)cc3)nc2c1	1	/	/	/	3	/	/
COCCn1c(SCC(N)=O)nc2c(c1=O)SC(C)C2 (centres undefined)	49*	101	100	7	5	-4	-4
Cc1cccc(NC(=O)COC(=O)c2ccc3c(c2)OCO3)c1C	-13	106	106	3	7	/	/
CSCCC(NC(=O)c1ccccc1Br)C(=O)NNC(=O)c1csc(N2CCOCC2)n1 (centres undefined)	50*	/	/	/	1	-1	52*
Cc1nc2ncnn2c(C)c1Cc1ccc(Cl)cc1F	-4	109	112	-2	9	/	/
CC1=CC(C)(C)n2c(O)c(N=NC(N)=S)c3cc(C)cc1c32	57*	92	90	-3	7	-3	52*
Cc1nnc(SCC(=O)NC(C)(C)C)n1CCc1ccccc1	4	98	95	3	-4	/	/
CCC1(CC)Cc2ccccc2-c2[nH]c(=S)[nH]c(=O)c21	59*	/	/	/	1	0	43
COc1ccc(F)c(CN2CCC(CO)(Cc3cccc(C(F)(F)F)c3)CC2)c1	9	107	101	6	-6	/	/
NC(=O)c1nsc(C(=O)N(c2cccc(F)c2)C(C(=O)NC2CCCC2)c2ccc(O)cc2)c1N (centres undefined)	48*	99	103	5	10	-1	51*
O=C(NNC(=O)c1nn(-c2ccc(F)cc2)ccc1=O)c1ccc(C(F)(F)F)cc1	70*	99	97	-2	-10	0	86*
COc1ccc(-n2c(C)cc(/C=C3/SC(=O)N(CC(=O)N4CCOCC4)C3=O)c2C)cc1	-12	101	97	-2	4	/	/
O=C(NCCCn1ccnc1)C1CCN(S(=O)(=O)c2cc([N+](=O)[O-])ccc2Cl)CC1	82*	/	/	/	23	-1	64*
Cc1c(Br)c(C(=O)NNC(=O)c2ccc(C(C)(C)C)cc2)nn1C	56*	104	104	2	-24	0	57*
CN1N=C(C(F)(F)F)CC1=O	-6	104	121	0	-4	/	/
Cc1nn(CC(=O)NCCCN2CCC(Cc3ccccc3)CC2)c(=O)c2cc(-c3ccccc3)nn12	93*	161*	108	48*	16	2	112*
SMILES	UBC13 inh	MEKK2wt PB1 HTS	MEKK3 PB1 HTS	MEKK2 mut-MEK5	Apaf-1 inh	Casp3 counter	UBC13 conf
Cc1[nH]c(C)c(S(=O)(=O)N2CCN(c3ccccc3F)CC2)c1C(=O)N1CCCCC1	0	99	97	0	0	/	/
CCOC(=O)c1ccc(NC(=O)c2nc[nH]c2C(=O)NCCCCCNC(=O)OC(C)(C)C)cc1	45*	89	92	-9	35	-2	22
O=[N+]([O-])c1ccc(S(=O)(=O)Nc2ccccn2)cc1	-3	97	97	0	5	/	/
CN1CCN(c2ccc(S(=O)(=O)N3CCCCC3)cc2NC(=O)c2ccc3ccccc3c2)CC1	46*	131	115	10	-155	-6	52*
O=C(COc1ccc(Cc2ccccc2)cc1)c1ccc(F)cc1	45*	101	99	1	16	49*	8
C#CCOCCOCCOCCNc1nc(N2CCN(C(=O)[C@H](CCCN=C(N)N)n3cc(C(N)[C@H](C)CC)nn3)CC2)nc(N2CCN(C(=O)[C@H](CCCN=C(N)N)n3cc(C(N)[C@@H](C)CC)nn3)CC2)n1 (some centres undefined)	74*	/	/	/	36	-1	56*
COc1ccc(-c2sc3ccc(OC)cc3c2C#Cc2cncn2C)cc1	48*	/	/	/	16	-2	40
COCc1cc(=O)[nH]c(Nc2nc3ccccc3o2)n1	81*	108	105	6	7	43*	81*
CC1(C)CC(=O)C(N=Nc2ccc(Br)cc2)=C(O)C1	-2	97	98	2	-19	/	/
CCCCN(CC)CCNC(=O)c1cc2c(=O)n(CC)c3ccccc3c2s1	72*	121	104	8	6	-3	91*
O=C(C[n+]1cc(-c2ccc(F)cc2)n2c1CCC2)Nc1nc(-c2ccccc2)cs1	22	127	98	1	8	/	/
NC(=S)N=Nc1c(O)n(Cc2ccc(F)cc2)c2ccccc12	73*	97	100	13	5	-1	75*
O=S1(=O)CC(O)C(N=Nc2c(O)n(Cc3ccccc3)c3ccccc23)C1 (centres undefined)	56*	103	108	19	-10	3	44
COCCNC(=O)CSc1nc2nn(-c3ccccc3)c(=O)c-2c2n1CCCCC2	0	107	110	2	3	/	/
COc1ccc(N(C(=O)c2snc(C(N)=O)c2N)C(C(=O)NC2CCCC2)c2ccco2)cc1 (centres undefined)	82*	92	99	-2	13	0	90*
